{"source": "PubChem BioAssay AID434971", "about": "(Sanford-Burnham Center for Chemical Genomics, 2010)", "note": "About 510 (4.6%) of roughly 11,000 compounds were called active.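 The calls were made as follows: active = inhibition of at least 40% at 10 µM in either of the two replicates; inactive = the rest.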 The sample as a whole holds a higher share of actives than the screen did.", "data": [{"test_system": "intestinal alkaline phosphatase [Mus musculus]", "assay": "inhibitors of mouse IAP, confirmation, biochemical, luminescence, single concentration (AID 434971);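 also: plate controls were DMSO wells with enzyme for no effect and buffer wells lacking enzyme for full effect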", "conditions": "purified mouse IAP, CDP-Star luminescence, 30 min; at 10 µM; stronger effect = higher value", "outline": "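Reagent: CDP-Star. System: mouse IAP enzyme. Incubation: 30 min, room temperature. Dosing: test compound delivered in DMSO. Signal: luminescence. Medium: DEA buffer, ZnCl2, MgCl2. Benchmarks: enzyme-free wells as negative control.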", "values": [{"smiles": "O=[N+]([O-])c1cc(Cl)cc(/C=N/NC(=S)Nc2cc(S(=O)(=O)N3CCOCC3)ccc2Cl)c1O", "inhibition": "40.3% (active)"}, {"smiles": "Cc1ccc(Cc2cnc(N)s2)o1", "inhibition": "58.5% (active)"}, {"smiles": "CCN(c1ccccc1)S(=O)(=O)c1ccc2[nH]c(=O)[nH]c2c1", "inhibition": "73.4% (active)"}, {"smiles": "Oc1ccc(CNc2ccccc2O)cc1", "inhibition": "41.2% (active)"}, {"smiles": "Clc1ccccc1CSc1nnc(-c2ccco2)c(-c2ccco2)n1", "inhibition": "71.8% (active)"}, {"smiles": "c1ccc(CSc2nnc(-c3ccco3)c(-c3ccco3)n2)cc1", "inhibition": "69% (active)"}, {"smiles": "COc1cc(/C=N\\Nc2nc(-c3cccs3)c(NC(C)=O)s2)ccc1O", "inhibition": "47% (active)"}, {"smiles": "COc1cccc(/C=N\\NC(=O)C2=NNC(=O)C2C)c1O", "note": "(stereo not given)", "inhibition": "60.2% (active)"}, {"smiles": "O=C(Nc1cccc(-c2cccc(Cl)c2)c1)C1CCN(C2CCC2)CC1", "inhibition": "-294% (inactive)"}, {"smiles": "Cc1cc(NC(=O)Nc2ccc(Cl)cc2)n(-c2ccccc2)n1", "inhibition": "-107% (inactive)"}, {"smiles": "NS(=O)(=O)c1ccc(-c2ccc(/C=C3\\SC(=O)NC3=O)o2)cc1", "inhibition": "68.1% (active)"}, {"smiles": "O=C(Nc1nc(-c2ccco2)c(-c2ccco2)s1)c1ccco1", "inhibition": "74.3% (active)"}, {"smiles": "CCn1cc(CN2CCC(C(=O)Nc3cccc(-c4cccc(Cl)c4)c3)CC2)c(C)n1", "inhibition": "-396% (inactive)"}, {"smiles": "COc1ccc(OC)c(Nc2nc(-c3ccc(O)c(O)c3)cs2)c1", "inhibition": "74.3% (active)"}, {"smiles": "Nc1ccc2nc3c(=O)[nH]c(=S)[nH]c3nc2c1", "inhibition": "78.3% (active)"}, {"smiles": "COC(=O)c1ccc(NC(=O)Nc2ccc(C)cc2)cc1", "inhibition": "-115% (inactive)"}, {"smiles": "COc1ccc(NC(=O)NC2CC3CCCC(C2)N3Cc2ccccc2)cc1", "note": "(stereo not given)", "inhibition": "-171% (inactive)"}, {"smiles": "COc1cc(C(=O)Nn2c(O)c(C3=c4ccccc4=NC3=O)sc2=S)ccc1O", "inhibition": "93.1% (active)"}, {"smiles": "c1ccc(-c2cc3c(NCC4COc5ccccc5O4)ncnc3s2)cc1", "note": "(stereo not given)", "inhibition": "-97.1% (inactive)"}, {"smiles": "Cc1ccc(C)c(CN2CCC(CNC(=O)Nc3ccc(C)c(F)c3)CC2)c1", "inhibition": "-116% (inactive)"}, {"smiles": "CC(C)S(=O)(=O)c1csc(NC(=O)Nc2ccc(Cl)cc2)c1Cl", "inhibition": "-116% (inactive)"}, {"smiles": "CCn1cc(CN2CCC(C(=O)Nc3cccc(-c4cccc(Cl)c4)c3)CC2)cn1", "inhibition": "-329% (inactive)"}, {"smiles": "Cc1cc(C)cc(NC(=O)NC2CCCCCCC2)c1", "inhibition": "-237% (inactive)"}, {"smiles": "OCCCN1c2ccccc2Nc2nnc(-c3ccccc3)cc21", "inhibition": "-208% (inactive)"}, {"smiles": "O=C(CCCN1C(=O)/C(=C/c2ccco2)SC1=S)Nc1ccccc1", "inhibition": "49.1% (active)"}, {"smiles": "COc1ccccc1-n1c(-c2cc(-c3ccco3)[nH]n2)n[nH]c1=S", "inhibition": "68.7% (active)"}, {"smiles": "O=c1ccc2c(-c3ccccc3S(=O)(=O)O)c3ccc(O)c(O)c3oc-2c1O", "inhibition": "79.7% (active)"}, {"smiles": "O=C(Nc1cccc(F)c1)NC1CCCCCCC1", "inhibition": "-142% (inactive)"}, {"smiles": "Cc1cccc(CN2CCC(CNC(=O)Nc3ccc(F)c(Cl)c3)CC2)c1", "inhibition": "-115% (inactive)"}, {"smiles": "CCc1ccc(NC(=O)NC(C)c2ccc3c(c2)OCO3)cc1", "note": "(stereo not given)", "inhibition": "-166% (inactive)"}, {"smiles": "Oc1cc(O)c2c(c1)OC(c1ccc(O)c(O)c1)C(O)C2", "note": "(stereo not given)", "inhibition": "84.5% (active)"}, {"smiles": "O=C(CCCN1C(=O)/C(=C\\c2ccco2)SC1=S)Nc1cccc2ccccc12", "inhibition": "49.1% (active)"}, {"smiles": "COc1ccc(CN2CCC(n3nccc3NC(=O)CCCc3ccccc3)CC2)cc1C", "inhibition": "-140% (inactive)"}, {"smiles": "O=c1[nH]c(=S)[nH]c2[nH]c(=S)[nH]c12", "inhibition": "81.9% (active)"}, {"smiles": "C#CCOCCOCCOCCNc1nc(N2CCN(C(=O)CCCCCCCCCCNC(=O)Cn3cc(CCCCCN)nn3)CC2)nc(N2CCN(C(=O)CCCCCCCCCCNC(=O)[C@H](CO)n3cc(CCCSC)nn3)CC2)n1", "inhibition": "-153% (inactive)"}]}]}
